Experiment [1] deals with Sodium- and chloride-dependent GABA transporter 1 (Mus musculus, UniProt P31648). Description: Inhibition of GAT1 in mouse D8 cells assessed as [3H]GABA transport by liquid scintillation counting. Type of experiment: cell-based. The procedure, abridged: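 D8 cells expressing mouse GAT-1 were grown in RPMI 1640 with 10% FBS to near confluence (about 60,000 cells/well), rinsed with PBS and preincubated 10 min at room temperature in HBSS. [3H]GABA was added (151 nM final) for 20 min at room temperature. Uptake was stopped by aspiration and three rapid cold-PBS washes, and cells were lysed in 2 N NaOH. Uptake was counted by scintillation, giving IC50.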

For a further experiment, the target named is T1, GABA transporter 3 (Mus musculus, UniProt P31649).
T1 sequence (P31649 whole entry): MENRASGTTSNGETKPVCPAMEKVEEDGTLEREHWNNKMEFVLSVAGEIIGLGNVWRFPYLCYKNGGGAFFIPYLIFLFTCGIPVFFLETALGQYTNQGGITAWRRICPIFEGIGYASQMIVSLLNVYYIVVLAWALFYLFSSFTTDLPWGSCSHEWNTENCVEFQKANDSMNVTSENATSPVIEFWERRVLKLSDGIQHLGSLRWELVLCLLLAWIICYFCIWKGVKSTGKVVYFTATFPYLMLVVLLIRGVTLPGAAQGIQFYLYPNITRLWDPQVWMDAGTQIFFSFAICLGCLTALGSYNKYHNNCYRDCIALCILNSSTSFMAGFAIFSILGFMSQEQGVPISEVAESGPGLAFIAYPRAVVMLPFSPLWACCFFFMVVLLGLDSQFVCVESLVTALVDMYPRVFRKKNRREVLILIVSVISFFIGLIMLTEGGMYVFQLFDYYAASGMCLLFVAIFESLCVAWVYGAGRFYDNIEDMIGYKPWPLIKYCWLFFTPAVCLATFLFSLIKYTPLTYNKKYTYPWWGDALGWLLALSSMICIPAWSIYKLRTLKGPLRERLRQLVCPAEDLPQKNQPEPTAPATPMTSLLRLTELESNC
The experiment in a line: Inhibition of GAT3 in mouse D8 cells assessed as [3H]GABA transport by liquid scintillation counting. The class given is cell-based.

In general, pIC50 refers to the negative decadic logarithm of the IC50, by convention in mol/L.

Molecules are shown by their SMILES. pIC50: −log10 of the molar value.

In the case of `Cc1ccsc1C(=CCCN1CCC[C@@H](C(=O)O)C1)c1sccc1C` [TIAGABINE], the pIC50 in experiment [1] is 6.72.

Regarding `Cc1ccsc1C(=CCCN1C[C@H](O)C[C@H]1CC(=O)O)c1sccc1C`, the pIC50 in experiment [1] is 5.50; at GABA transporter 3 it was less than 4.00.

As for `O=C(O)[C@@H]1C[C@H](F)CN1CCC=C(c1ccccc1)c1ccccc1`, in experiment [1], the pIC50 was less than 4.00.

On to `O=C(O)C[C@@H]1C[C@@H](O)CN1CCC=C(c1ccccc1)c1ccccc1`, for which the pIC50 in experiment [1] is 5.48; at GABA transporter 3, less than 4.00.

On to `Cc1ccsc1C(=CCCN1C[C@H](F)C[C@@H]1CC(=O)O)c1sccc1C`, for which the pIC50 in experiment [1] was 5.53.

For `O=C(O)C[C@H]1C[C@H](F)CN1CCC=C(c1ccccc1)c1ccccc1`, the pIC50 in experiment [1] was 5.24.

Turning to `Cc1ccsc1C(=CCCN1CCC[C@H]1CC(=O)O)c1sccc1C`, the pIC50 in experiment [1] is 6.47; at GABA transporter 3, 4.58.

`Cc1ccsc1C(=CCCN1C[C@@H](O)C[C@H]1CC(=O)O)c1sccc1C`: in experiment [1], the pIC50 was 5.29.

As to `O=C(O)C[C@@H]1C[C@H](O)CN1CCC=C(c1ccccc1)c1ccccc1`, in experiment [1], the negative-log IC50 (pIC50) was 5.31.

`O=C(O)C[C@H]1C[C@@H](F)CN1CCC=C(c1ccccc1)c1ccccc1`: the pIC50 in experiment [1] was 5.40.

Consider `Cc1ccsc1C(=CCCN1C[C@H](F)C[C@H]1C(=O)O)c1sccc1C`, for which, in experiment [1], the pIC50 was 4.89.

As to `Cc1ccsc1C(=CCCN1CCC[C@H]1C(=O)O)c1sccc1C`, in experiment [1], the negative logarithm of the IC50 (pIC50) is 6.19.

In the case of `O=C(O)C[C@@H]1CCCN1CCC=C(c1ccccc1)c1ccccc1`, the pIC50 in experiment [1] was 6.40; at GABA transporter 3 it was 4.19.

With `O=C(O)[C@@H]1C[C@@H](O)CN1CCC=C(c1ccccc1)c1ccccc1`, the negative logarithm of the IC50 (pIC50) in experiment [1] is 4.10; at GABA transporter 3, less than 4.00.

Take `O=C(O)[C@@H]1CCCN1CCC=C(c1ccccc1)c1ccccc1`: the figures for the pIC50 (in experiment [1]; on GABA transporter 3) were 5.59 and 3.51, respectively.

`O=C(O)[C@@H]1C[C@@H](F)CN1CCC=C(c1ccccc1)c1ccccc1`: the pIC50 in experiment [1] is 4.17.

Consider `Cc1ccsc1C(=CCCN1C[C@@H](F)C[C@@H]1CC(=O)O)c1sccc1C`, for which, in experiment [1], the pIC50 is 5.31.

In the case of `Cc1ccsc1C(=CCCN1C[C@@H](F)C[C@H]1C(=O)O)c1sccc1C`, in experiment [1], the pIC50 was 4.74.
